Source: PubChem
Only some compounds are listed: those with a hit (about 2.6% of all), similar ones and a draw of the others.
ERAP1 HTS inh: blocks human ERAP1 aminopeptidase activity; recombinant ERAP1, Leu-AMC fluorescence, 60 min; Q9NZ08; 340,000 compounds, 0.15% hits; inhibition, % at 10.7 µM;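 active = mean replicate inhibition of at least 30%, or all replicates individually reaching that 30% level; inactive = mean below 30% and not every replicate reaching it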;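 also: 0% = neutral control wells and 100% = L-leucinethiol positive control wells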
F508del corr: correctors of CFTR F508del function in bronchial epithelial cells | CFBE cells, YFP halide quenching; stimulated with forskolin plus potentiator P3; % fluorescence drop versus neutral controls | activity (quench increase), % at 7.58 µM | 350,000 compounds, 0.36% hits | AID 720511;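 active = mean added fluorescence quench of at least 8% versus neutral control, with both replicates also reaching 8%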;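 also: cells transiently co-express mutant CFTR-F508del with the halide-sensitive YFP; corrector assay measuring rescue of mutant channel to the surface after 24 h compound exposure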
INS-1E GSIS act: GLuc luminescence reporter in INS-1E cells, primary screen for activators of glucose-dependent secretion of insulin; INS-1E GLuc reporter insulin secretion, 2-3 h; 370,000 compounds, 0.61% hits; activation, % at 16.6 µM; AID 743287;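 active = lowest replicate activation of at least 40%, so every replicate reaches that level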;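 also: 0% = median of neutral control wells and 100% = median of IBMX positive control wells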
DENV2 CPE: protects cells from dengue virus 2 cytopathic effect; DENV2-infected cells, cytopathic effect rescue, plate reader; CPE inhibition, % at 9.99 µM; 350,000 compounds, 1.7% hits; in the data active = CPE inhibition above about 20%, passing the limit was not always enough; tested in BHK-21 cells;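 also: 0% = median of neutral control wells and 100% = median of positive control wells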
miR-122 sensor: miR-122 inhibition in Huh7 cells; AID 602342; 340,000 compounds, 0.3% hits; Huh7 miR-122 Renilla luciferase sensor, 48 h; neutral wells = 0, positive control = 100; activation (reporter increase), % at 12.5 µM;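 active = mean replicate activation score at least 90 and every replicate individually at or above 90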;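 also: higher luciferase means less miR-122 activity so hits act as miR-122 inhibitors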
E-selectin induc: E-selectin induction on HUVECs | 260,000 compounds, 0.37% hits | HUVEC E-selectin immunofluorescence imaging; normalized: neutral wells 0, TNF-alpha wells 100 | P16581 | activation, % at 7.58 µM;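 active = mean E-selectin-positive cell signal at least 10% of the positive control, reached in at least 60% of replicates, without over 20% cell loss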
Target sequence (P16581 whole entry, looked up): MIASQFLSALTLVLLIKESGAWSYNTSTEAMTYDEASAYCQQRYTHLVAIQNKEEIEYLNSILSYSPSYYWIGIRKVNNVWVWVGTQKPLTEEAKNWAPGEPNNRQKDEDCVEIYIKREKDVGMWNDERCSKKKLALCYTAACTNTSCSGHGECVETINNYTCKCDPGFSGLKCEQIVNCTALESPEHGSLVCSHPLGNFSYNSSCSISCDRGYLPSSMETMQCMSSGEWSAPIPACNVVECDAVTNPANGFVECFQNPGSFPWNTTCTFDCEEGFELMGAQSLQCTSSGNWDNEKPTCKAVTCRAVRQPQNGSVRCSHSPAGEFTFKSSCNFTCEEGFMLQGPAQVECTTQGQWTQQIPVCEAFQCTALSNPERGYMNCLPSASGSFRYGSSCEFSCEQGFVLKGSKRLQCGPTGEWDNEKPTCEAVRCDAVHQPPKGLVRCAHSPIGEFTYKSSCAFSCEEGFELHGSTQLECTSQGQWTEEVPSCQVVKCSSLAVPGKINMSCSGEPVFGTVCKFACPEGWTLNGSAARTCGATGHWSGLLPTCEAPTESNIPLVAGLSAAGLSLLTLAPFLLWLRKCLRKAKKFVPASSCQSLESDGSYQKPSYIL
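Test system: HUVEC; input: 3,000 HUVEC/well; measured by: immunofluorescence imaging; read-out: % PE-positive cells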
* hit, by the source's call; ? = inconclusive; / = no result shown; [ ] = remark or other dose.

SMILES | ERAP1 HTS inh | F508del corr | INS-1E GSIS act | DENV2 CPE | miR-122 sensor | E-selectin induc
CN(C)C(=O)c1ccc(-c2ccc([C@@H]3[C@@H](CO)N(C(=O)C4CCCC4)[C@H]3C#N)cc2)cc1 | 3.9 | 1.8 | 4.1 | 29.0* | / | -0.3
C[C@H]1CN([C@@H](C)CO)S(=O)(=O)c2ccc(C#CCN(C)C)cc2O[C@H]1CN(C)CC1CC1 | 0.0 | 0.9 | 21.7 | 1.9 | -0.2[16.7 µM] | -1.9
CC(C)NC(=O)Nc1ccc2c(c1)C(=O)N([C@H](C)CO)C[C@H](C)[C@@H](CN(C)C(=O)c1ccccc1)OCCCC[C@H](C)O2 | 0.2 | 0.6 | 3.6 | 47.8* | 3.6[16.7 µM] | -0.2
Cn1ccc2c(-c3ccc(C(C)(C)C)cc3)cc3c(c21)C1CCC3C1 (stereo unspecified) | 0.2 | -2.5 | -3.3 | 20.9* | 2.1 | -0.1
COC(=O)C1=C(C)N(Cc2cccc(C(F)(F)F)c2)C(=NCc2ccc(C(F)(F)F)cc2)NC1c1ccccc1 (stereo unspecified) | -0.8 | 1.7 | 501.0* | / | / | -0.5
COc1ccc(Cn2c(=O)c3[nH]cnc3n(-c3ccccc3C)c2=O)cc1 | -2.2 | / | 63.5* | -7.7 | / | /
COc1ccc(S(=O)(=O)Nc2ccc3c(c2)C(=O)N([C@H](C)CO)C[C@@H](C)[C@@H](CN(C)C(=O)Nc2ccc(C(F)(F)F)cc2)OCCCC[C@@H](C)O3)cc1 | -1.6 | -0.7 | 11.6 | 52.6* | -5.4[16.7 µM] | 0.1
Cc1ccc(NC(=O)C(C)OC(=O)CSc2ccccc2)cc1 (stereo unspecified) | 0.2 | 0.2 | / | -1.8 | -2.4 | -0.2
C[C@H]1CN([C@@H](C)CO)S(=O)(=O)c2ccc(C3=CCCC3)cc2O[C@@H]1CN(C)C(=O)CC1CC1 | 3.9 | 1.3 | 3.5 | 70.2* | 24.8[16.7 µM] | 0.2
CCOc1cc(CNCCCN2CCOCC2)cc(Br)c1OCc1ccccc1Cl | 7.8 | -5.6 | -0.4 | -8.5 | -25.6 | /
Oc1ccccc1C=NCC(O)c1ccccc1 (stereo unspecified) | -2.0 | -0.7 | 7.3 | 76.0* | 0.7 | /
CCCCN(C(=O)c1ccc(COc2ccccc2)o1)c1c(N)n(CC(C)C)c(=O)[nH]c1=O | 1.8 | 0.2 | 32.5 | ? | -7.5 | -0.2
OC[C@@H]1[C@H](c2ccccc2)C2(CN(Cc3nccs3)C2)N1CCC(F)(F)F | 4.5 | -1.0 | -12.1 | 25.5* | / | -0.3
Cc1ccc(N(C)S(=O)(=O)c2ccc(-c3cnc(C4CC4)o3)cc2)cc1 | 0.9 | 8.3* | -5.8 | -3.6 | 31.1 | /
CC(C)CC#Cc1ccc([C@H]2[C@@H](CO)N3C(=O)CN(C(=O)NC4CCCC4)C[C@@H]23)cc1 | 1.2 | 2.6 | -2.4 | 3.6 | / | 0.3
C[C@H](CO)N1C[C@H](C)[C@@H](CN(C)C(=O)Nc2ccc(F)cc2)Oc2ccc(NC(=O)CCCCCC(=O)Nc3ccccc3N)cc2C1=O | 0.8 | 0.6 | -12.5 | -7.7 | / | 13.2
COc1ccc(CN(C)C[C@H]2Oc3ccc(NC(=O)C4CCCCC4)cc3CC(=O)N([C@@H](C)CO)C[C@@H]2C)cc1 | 0.5 | 1.2 | 4.1 | -3.6 | -5.7[16.7 µM] | /
COc1ccc(NC(=O)Nc2ccc3c(c2)C(=O)N([C@@H](C)CO)C[C@@H](C)[C@H](CN(C)Cc2ccccc2)OCCCC[C@@H](C)O3)cc1 | 0.4 | 0.2 | -20.6 | 10.7 | -8.2[16.7 µM] | -0.1
O=S(=O)(c1cccs1)N1CCCCN2[C@H](CO)[C@H](c3ccc(C4=CCCC4)cc3)[C@@H]2C1 | -0.1 | -0.9 | 16.3 | 46.2* | 1.3[16.7 µM] | -0.5
Cc1noc(C)c1S(=O)(=O)Nc1ccc2c(c1)CC(=O)N([C@H](C)CO)C[C@@H](C)[C@H](CN(C)C(=O)Nc1cccc3ccccc13)O2 | 0.2 | 2.3 | -12.1 | 17.4 | -6.1[16.7 µM] | 32.1*
CCOC(=O)C1CCN(C(=O)c2cccc(Cl)c2)CC1 | / | / | -4.4 | / | 3.8 | /
CCCN=CC1=C(O)CC(c2ccccc2)CC1=O (stereo unspecified) | / | / | / | / | -10.7 | /
C=CC[C@@H](CC(=O)N(CCO)Cc1ccccc1)C(=O)N[C@H](COC(=O)[C@H](CC=C)CC(=O)OC(C)(C)C)Cc1c[nH]c2ccccc12 | 0.2 | 8.5* | -17.0 | 8.1 | / | -0.4
Cc1ccc(S(=O)(=O)N(C)C[C@H]2Oc3ncc(-c4ccncc4)cc3C(=O)N([C@@H](C)CO)C[C@@H]2C)cc1 | 0.0 | 1.3 | -3.9 | 0.7 | -1.2[16.7 µM] | 1.5
Cc1ccc(S(=O)(=O)NCC[C@H]2CC[C@@H](NC(=O)Nc3ccccc3F)[C@@H](CO)O2)cc1 | 1.2 | 0.1 | -3.4 | 15.7 | / | -0.9
SMILES | ERAP1 HTS inh | F508del corr | INS-1E GSIS act | DENV2 CPE | miR-122 sensor | E-selectin induc
O=[N+]([O-])c1ccc(N2CCOCC2)cc1N1CCCCC1 | 8.5 | -0.7 | 42.9 | / | / | 5.7
Cc1ccc(C(C(=O)NC2CCCCC2)N(C(=O)c2csnn2)C2CC2)cc1 (stereo unspecified) | 2.4 | -0.8 | 26.6 | 1.1 | / | 1.1
Cc1ccc(S(=O)(=O)N2CCN(CC(=O)Nc3ccc([N+](=O)[O-])cc3)CC2)cc1C | / | / | -31.9 | / | / | -0.9
Cc1ccc(S(=O)(=O)NCC[C@@H]2CC[C@H](NC(=O)CCN3CCCCC3)[C@H](CO)O2)cc1 | -2.0 | -0.4 | 10.7 | 72.6* | / | -0.1
COc1cc(C(=O)NCC(=O)NNC(=O)C2COc3ccccc3O2)cc(OC)c1OC (stereo unspecified) | 0.6 | -4.7 | 7.2 | -10.7 | -4.7 | 151.6*
Cc1noc(C)c1CSc1nc2ccccc2c(=O)n1-c1ccccc1 | / | / | / | / | 98.6* | /
O=C(c1ccccc1)N1[C@H](CO)[C@@H](c2ccccc2)C12CN(Cc1nccs1)C2 | -0.5 | -0.1 | -0.4 | 26.6* | / | 0.2
CCOC(=O)c1c(C)[nH]c(C(=O)N/N=C/c2cc([N+](=O)[O-])ccc2O)c1C | 3.2 | 0.3 | -3.4 | -4.9 | 1.5 | /
O=C(COc1cccnc1[N+](=O)[O-])Nc1ccccc1Sc1ccccc1 | 3.9 | -2.1 | 15.8 | 32.5* | 5.9 | /
CC(=O)Nc1cccc(-c2cc(NC(C)=O)c3ncc(-c4cccc(C(C)=O)c4)n3c2)c1 | 6.3 | -4.9 | / | 1.6 | / | 1.2
CCCCC(=NCCc1c(C)[nH]c2ccc(OC)cc12)C1=C(O)CC(c2ccccc2)CC1=O (stereo unspecified) | 6.7 | 10.9* | -5.7 | -4.1 | / | 0.8
COc1ccc(C(=O)NCC(c2ccco2)N2CCc3ccccc32)cc1 (stereo unspecified) | -1.1 | 12.5* | 8.1 | -5.4 | / | 4.5
CO[C@H]1CN(C)C(=O)c2ccc(NC(=O)C3CCCC3)cc2OC[C@@H](C)N(CC2CC2)C[C@@H]1C | 0.2 | 3.0 | 3.9 | -1.7 | / | 0.3
CCCC(=O)NC(c1ccc(Cl)cc1)c1ccc2cccnc2c1O (stereo unspecified) | -3.3 | 15.1* | -28.5 | 3.9 | -18.5 | 0.2
